Assay results published in ChEMBL document CHEMBL4261600 (Eur J Med Chem, 2018).

What was measured:
Homo sapiens = species: Homo sapiens; assay: Selectivity ratio of IC50 for recombinant full length His-tagged human CDK1/CyclinB to IC50 for recombinant full length His-tagged human CDK9/CyclinT1
[1] = molecular target: TGF-beta receptor type-2 (Homo sapiens) (UniProt P37173); assay: Binding affinity to wild-type human partial length TGFBR2 (I218 to K567 residues) expressed in bacterial expression system assessed as remaining unbound target protein level at 1000 nM by Kinomescan method relative to control
Chain of TGF-beta receptor type-2 (Homo sapiens) (P37173 whole entry, the tested form may be a part): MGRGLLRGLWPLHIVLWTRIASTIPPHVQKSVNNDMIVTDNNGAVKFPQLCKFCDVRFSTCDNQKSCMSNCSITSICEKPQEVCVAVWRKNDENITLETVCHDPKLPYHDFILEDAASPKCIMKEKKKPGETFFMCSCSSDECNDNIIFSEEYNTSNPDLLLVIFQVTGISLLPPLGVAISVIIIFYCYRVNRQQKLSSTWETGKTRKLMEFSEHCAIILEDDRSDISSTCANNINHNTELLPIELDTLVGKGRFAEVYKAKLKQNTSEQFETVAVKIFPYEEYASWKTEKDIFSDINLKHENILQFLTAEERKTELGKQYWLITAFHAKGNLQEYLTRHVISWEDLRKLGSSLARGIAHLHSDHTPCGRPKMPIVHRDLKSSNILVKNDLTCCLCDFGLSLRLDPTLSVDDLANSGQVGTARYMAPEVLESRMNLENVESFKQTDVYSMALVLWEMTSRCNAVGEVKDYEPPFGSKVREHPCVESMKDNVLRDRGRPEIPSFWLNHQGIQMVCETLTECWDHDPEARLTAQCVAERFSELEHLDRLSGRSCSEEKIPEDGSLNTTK

[2] = test system: Tyrosine-protein kinase ABL1 (Homo sapiens), P00519 [M351T]; assay: Binding affinity to human phosphorylated ABL1 M351T mutant (S229 to K512 residues) expressed in mammalian expression system assessed as remaining unbound target protein level at 1000 nM by Kinomescan method relative to control
Outline: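 Single-point competition binding screen across a panel of 468 kinases and mutants, with the inhibitor at 1 μM. Binding is read out as percent of a DMSO control, and targets below 1 percent control were classed as strong binders.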

CDK2/Cyclin A2 = CDK2/Cyclin A2 (Homo sapiens, UniProt P24941); assay: Inhibition of recombinant full length His-tagged human CDK2/CyclinA expressed in baculovirus expression system
[3] = molecular target: MAP kinase-activated protein kinase 5 (Homo sapiens) (UniProt Q8IW41); assay: Binding affinity to wild-type human partial length MAPKAPK5 (M1 to D322 residues) expressed in mammalian expression system assessed as remaining unbound target protein level at 1000 nM by Kinomescan method relative to control
Chain of MAP kinase-activated protein kinase 5 (Homo sapiens) (Q8IW41 whole entry, the tested form may be a part): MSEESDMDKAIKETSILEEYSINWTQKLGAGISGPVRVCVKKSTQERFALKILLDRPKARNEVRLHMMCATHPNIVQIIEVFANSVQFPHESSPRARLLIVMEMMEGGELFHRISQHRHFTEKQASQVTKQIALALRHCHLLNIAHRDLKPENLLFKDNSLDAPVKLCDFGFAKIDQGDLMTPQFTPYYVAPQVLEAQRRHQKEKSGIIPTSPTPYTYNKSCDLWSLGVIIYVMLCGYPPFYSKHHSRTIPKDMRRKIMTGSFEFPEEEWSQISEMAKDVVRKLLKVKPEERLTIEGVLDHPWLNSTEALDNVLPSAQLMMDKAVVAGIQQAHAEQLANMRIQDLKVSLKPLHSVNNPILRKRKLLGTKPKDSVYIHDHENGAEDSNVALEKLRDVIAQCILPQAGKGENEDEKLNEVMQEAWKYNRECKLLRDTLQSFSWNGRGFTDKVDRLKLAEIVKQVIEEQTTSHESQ
Outline: (§1)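 KINOMEscan binding panel of 468 kinases/mutants. Inhibitor was tested at a single concentration of 1 μM. Binding is reported as percent of control, defined relative to a DMSO control.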

[4] = molecular target: Death-associated protein kinase 3 (Homo sapiens) (UniProt O43293); assay: Binding affinity to wild-type human partial length DAPK3 (M1 to A277 residues) expressed in bacterial expression system assessed as remaining unbound target protein level at 1000 nM by Kinomescan method relative to control; outline: as §1
Chain of Death-associated protein kinase 3 (Homo sapiens) (O43293 whole entry, looked up, the tested form may be a part): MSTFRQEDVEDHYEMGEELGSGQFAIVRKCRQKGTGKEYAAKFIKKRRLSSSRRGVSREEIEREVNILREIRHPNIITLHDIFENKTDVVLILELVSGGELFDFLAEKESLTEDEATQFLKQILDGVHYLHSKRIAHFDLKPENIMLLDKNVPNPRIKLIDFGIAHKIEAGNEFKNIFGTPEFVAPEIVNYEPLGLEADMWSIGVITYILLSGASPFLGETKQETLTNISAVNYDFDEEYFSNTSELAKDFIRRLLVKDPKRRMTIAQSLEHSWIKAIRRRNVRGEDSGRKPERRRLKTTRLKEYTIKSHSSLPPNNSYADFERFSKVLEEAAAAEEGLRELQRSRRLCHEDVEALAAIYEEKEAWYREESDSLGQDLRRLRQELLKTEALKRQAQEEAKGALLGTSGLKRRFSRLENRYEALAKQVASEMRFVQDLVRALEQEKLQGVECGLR

[5] = molecular target: Macrophage colony-stimulating factor 1 receptor (Homo sapiens) (UniProt P07333); assay: Binding affinity to wild-type human partial length autoinhibited CSF1R (Y538 to S939 residues) expressed in mammalian expression system assessed as remaining unbound target protein level at 1000 nM by Kinomescan method relative to control
Chain of Macrophage colony-stimulating factor 1 receptor (Homo sapiens) (P07333 whole entry, the tested form may be a part): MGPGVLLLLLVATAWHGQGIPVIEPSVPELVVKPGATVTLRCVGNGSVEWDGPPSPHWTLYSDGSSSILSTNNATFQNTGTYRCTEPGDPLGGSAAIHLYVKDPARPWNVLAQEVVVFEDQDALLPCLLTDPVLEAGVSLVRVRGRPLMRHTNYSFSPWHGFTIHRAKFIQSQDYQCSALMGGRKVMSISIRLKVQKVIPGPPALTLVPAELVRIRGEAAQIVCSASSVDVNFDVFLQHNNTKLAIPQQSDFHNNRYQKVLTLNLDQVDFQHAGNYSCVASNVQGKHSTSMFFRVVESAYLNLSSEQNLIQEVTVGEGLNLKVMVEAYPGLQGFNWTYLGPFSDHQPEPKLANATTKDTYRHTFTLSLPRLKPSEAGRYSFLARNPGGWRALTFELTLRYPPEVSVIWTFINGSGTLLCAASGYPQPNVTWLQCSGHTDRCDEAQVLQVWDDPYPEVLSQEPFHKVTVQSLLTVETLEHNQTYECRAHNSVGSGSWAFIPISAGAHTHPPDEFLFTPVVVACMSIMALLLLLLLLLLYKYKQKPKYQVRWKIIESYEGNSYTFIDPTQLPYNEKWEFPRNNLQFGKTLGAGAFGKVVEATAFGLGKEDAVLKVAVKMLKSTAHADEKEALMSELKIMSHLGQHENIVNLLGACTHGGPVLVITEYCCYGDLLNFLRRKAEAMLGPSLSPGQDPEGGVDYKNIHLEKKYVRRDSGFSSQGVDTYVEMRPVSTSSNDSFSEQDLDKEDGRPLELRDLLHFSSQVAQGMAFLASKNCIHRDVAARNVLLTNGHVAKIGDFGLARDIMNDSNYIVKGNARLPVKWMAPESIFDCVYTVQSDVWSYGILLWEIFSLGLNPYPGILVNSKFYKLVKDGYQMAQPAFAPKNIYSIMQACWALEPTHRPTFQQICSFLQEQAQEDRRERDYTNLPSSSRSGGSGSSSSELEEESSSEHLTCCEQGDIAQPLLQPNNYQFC

[6] = Half life in Sprague-Dawley rat at 3 mg/kg, iv by LC-MS/MS analysis; format: ADME, organism-based; conditions: in vivo
[7] = molecular target: Tyrosine-protein kinase Tec (Homo sapiens) (UniProt P42680); assay: Binding affinity to wild-type human partial length TEC (L341 to D620 residues) expressed in bacterial expression system assessed as remaining unbound target protein level at 1000 nM by Kinomescan method relative to control
Chain of Tyrosine-protein kinase Tec (Homo sapiens) (P42680 whole entry, the tested form may be a part): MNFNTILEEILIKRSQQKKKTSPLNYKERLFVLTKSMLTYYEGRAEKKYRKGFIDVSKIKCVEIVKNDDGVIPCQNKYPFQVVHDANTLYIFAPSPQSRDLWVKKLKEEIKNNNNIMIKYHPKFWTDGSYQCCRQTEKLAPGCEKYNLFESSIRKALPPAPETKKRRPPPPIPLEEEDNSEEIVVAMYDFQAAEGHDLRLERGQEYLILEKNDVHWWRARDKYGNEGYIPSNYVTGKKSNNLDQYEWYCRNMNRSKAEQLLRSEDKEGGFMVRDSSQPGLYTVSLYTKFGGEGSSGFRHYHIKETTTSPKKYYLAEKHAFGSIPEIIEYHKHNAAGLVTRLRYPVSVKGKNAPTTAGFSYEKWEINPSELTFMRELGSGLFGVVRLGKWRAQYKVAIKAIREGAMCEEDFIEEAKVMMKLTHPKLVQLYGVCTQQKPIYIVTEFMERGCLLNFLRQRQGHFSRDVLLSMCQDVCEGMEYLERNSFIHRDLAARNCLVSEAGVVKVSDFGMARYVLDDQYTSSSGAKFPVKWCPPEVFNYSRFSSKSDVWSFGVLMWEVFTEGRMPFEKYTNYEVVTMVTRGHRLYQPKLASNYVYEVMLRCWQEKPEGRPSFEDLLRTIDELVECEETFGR

[8] = molecular target: Serine/threonine-protein kinase 3 (Homo sapiens) (UniProt Q13188); assay: Binding affinity to wild-type human partial length MST2 (D17 to E318 residues) expressed in bacterial expression system assessed as remaining unbound target protein level at 1000 nM by Kinomescan method relative to control; outline: as §1
[9] = molecular target: Discoidin domain-containing receptor 2 (Homo sapiens) (UniProt Q16832); assay: Binding affinity to wild-type human partial length DDR2 (V555 to E855 residues) expressed in mammalian expression system assessed as remaining unbound target protein level at 1000 nM by Kinomescan method relative to control
[10] = test system: Receptor-type tyrosine-protein kinase FLT3 (Homo sapiens), P36888 [D835Y]; assay: Binding affinity to human partial length FLT3 D835Y mutant (Q580 to Y969 residues) expressed in bacterial expression system assessed as remaining unbound target protein level at 1000 nM by Kinomescan method relative to control
Outline: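 KINOMEscan competition-binding profiling across the panel of 468 kinases and mutants, with inhibitor tested at 1 μM. Binding is expressed as percent of control, with DMSO as the reference control.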

[11] = molecular target: Dual specificity mitogen-activated protein kinase kinase 5 (Homo sapiens) (UniProt Q13163); assay: Binding affinity to wild-type human partial length MEK5 (L98 to P448 residues) expressed in mammalian expression system assessed as remaining unbound target protein level at 1000 nM by Kinomescan method relative to control; outline: as §1
Chain of Dual specificity mitogen-activated protein kinase kinase 5 (Homo sapiens) (Q13163 whole entry, the tested form may be a part): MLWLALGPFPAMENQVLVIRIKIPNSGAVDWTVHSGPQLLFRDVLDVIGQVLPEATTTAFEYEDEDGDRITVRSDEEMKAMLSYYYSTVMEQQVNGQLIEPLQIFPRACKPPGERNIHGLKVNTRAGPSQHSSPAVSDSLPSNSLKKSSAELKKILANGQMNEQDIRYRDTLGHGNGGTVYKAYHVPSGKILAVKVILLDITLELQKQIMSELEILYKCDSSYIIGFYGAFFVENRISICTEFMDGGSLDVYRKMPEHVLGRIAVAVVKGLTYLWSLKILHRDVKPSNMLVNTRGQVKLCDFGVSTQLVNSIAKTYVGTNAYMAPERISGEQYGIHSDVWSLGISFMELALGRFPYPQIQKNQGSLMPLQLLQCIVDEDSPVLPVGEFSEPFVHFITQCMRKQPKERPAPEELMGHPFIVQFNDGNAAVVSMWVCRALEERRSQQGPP

[12] = molecular target: Serine/threonine-protein kinase Nek5 (Homo sapiens) (UniProt Q6P3R8); assay: Binding affinity to wild-type human partial length NEK5 (M1 to M279 residues) expressed in bacterial expression system assessed as remaining unbound target protein level at 1000 nM by Kinomescan method relative to control
[13] = molecular target: Receptor-type tyrosine-protein kinase FLT3 (Homo sapiens) (UniProt P36888); assay: Binding affinity to wild-type human partial length autoinhibited FLT3 (H564 to Y969 residues) expressed in mammalian expression system assessed as remaining unbound target protein level at 1000 nM by Kinomescan method relative to control
[14] = molecular target: SRSF protein kinase 2 (Homo sapiens) (UniProt P78362); assay: Binding affinity to wild-type human full length SRPK2 (M1 to S686 residues) expressed in bacterial expression system assessed as remaining unbound target protein level at 1000 nM by Kinomescan method relative to control
Outline: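 Profiled in a KINOMEscan binding panel with the inhibitor at a single concentration of 1 μM. Binding to each kinase was read out as percent of control, relative to a DMSO control. Strong binders were defined as those with a percent control value below 1.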

[15] = molecular target: Ephrin type-A receptor 7 (Homo sapiens) (UniProt Q15375); assay: Binding affinity to wild-type human partial length EPHA7 (Y608 to S912 residues) expressed in bacterial expression system assessed as remaining unbound target protein level at 1000 nM by Kinomescan method relative to control; outline: as §1
HL-60 = assay: Induction of apoptosis in human HL60 cells assessed as decrease in MCL-1 level after 2 hrs by immunoblotting analysis; format: functional, cell-based
[16] = molecular target: Serine/threonine-protein kinase Nek1 (Homo sapiens) (UniProt Q96PY6); assay: Binding affinity to wild-type human partial length NEK1 (M1 to K278 residues) expressed in bacterial expression system assessed as remaining unbound target protein level at 1000 nM by Kinomescan method relative to control
[17] = molecular target: Cyclin-dependent kinase 9 (Homo sapiens, UniProt P50750); assay: Inhibition of CDK9 in human MV4-11 cells assessed as decrease in RNA polymerase 2 phosphorylation at Ser 2 residues in CTD domain after 2 hrs by immunoblotting analysis; format: cell-based
Chain of Cyclin-dependent kinase 9 (P50750 whole entry, the tested form may be a part): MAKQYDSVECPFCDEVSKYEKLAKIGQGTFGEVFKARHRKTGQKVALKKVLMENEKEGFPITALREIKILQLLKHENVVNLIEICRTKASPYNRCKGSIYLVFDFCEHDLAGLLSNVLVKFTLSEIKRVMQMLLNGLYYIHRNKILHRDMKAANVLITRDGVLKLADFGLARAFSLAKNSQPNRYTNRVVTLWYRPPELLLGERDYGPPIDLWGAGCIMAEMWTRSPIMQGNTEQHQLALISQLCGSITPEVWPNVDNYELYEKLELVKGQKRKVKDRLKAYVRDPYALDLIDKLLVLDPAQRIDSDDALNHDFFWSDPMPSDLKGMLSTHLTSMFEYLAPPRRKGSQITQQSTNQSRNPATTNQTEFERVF

[18] = molecular target: Tyrosine-protein kinase Srms (Homo sapiens) (UniProt Q9H3Y6); assay: Binding affinity to wild-type human partial length SRMS (L208 to P488 residues) expressed in mammalian expression system assessed as remaining unbound target protein level at 1000 nM by Kinomescan method relative to control
Chain of Tyrosine-protein kinase Srms (Homo sapiens) (Q9H3Y6 whole entry, the tested form may be a part): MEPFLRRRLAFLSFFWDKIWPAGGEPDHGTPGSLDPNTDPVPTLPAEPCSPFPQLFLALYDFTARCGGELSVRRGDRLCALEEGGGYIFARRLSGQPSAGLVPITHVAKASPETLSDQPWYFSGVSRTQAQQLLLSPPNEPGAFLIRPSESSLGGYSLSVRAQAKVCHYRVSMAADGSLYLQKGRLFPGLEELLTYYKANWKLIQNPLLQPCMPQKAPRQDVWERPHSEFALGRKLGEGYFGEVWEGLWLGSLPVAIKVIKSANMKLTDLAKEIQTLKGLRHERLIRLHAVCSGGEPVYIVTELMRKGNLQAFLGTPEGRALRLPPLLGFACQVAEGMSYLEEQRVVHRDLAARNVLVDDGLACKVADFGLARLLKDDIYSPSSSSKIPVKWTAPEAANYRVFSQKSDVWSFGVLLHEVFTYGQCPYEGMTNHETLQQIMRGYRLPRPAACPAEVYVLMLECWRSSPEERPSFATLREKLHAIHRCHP

[19] = molecular target: Tyrosine-protein kinase Lyn (Homo sapiens) (UniProt P07948); assay: Binding affinity to wild-type human partial length LYN (C219 to Q511 residues) expressed in bacterial expression system assessed as remaining unbound target protein level at 1000 nM by Kinomescan method relative to control; outline: as §1
Chain of Tyrosine-protein kinase Lyn (Homo sapiens) (P07948 2-512 limits assumed): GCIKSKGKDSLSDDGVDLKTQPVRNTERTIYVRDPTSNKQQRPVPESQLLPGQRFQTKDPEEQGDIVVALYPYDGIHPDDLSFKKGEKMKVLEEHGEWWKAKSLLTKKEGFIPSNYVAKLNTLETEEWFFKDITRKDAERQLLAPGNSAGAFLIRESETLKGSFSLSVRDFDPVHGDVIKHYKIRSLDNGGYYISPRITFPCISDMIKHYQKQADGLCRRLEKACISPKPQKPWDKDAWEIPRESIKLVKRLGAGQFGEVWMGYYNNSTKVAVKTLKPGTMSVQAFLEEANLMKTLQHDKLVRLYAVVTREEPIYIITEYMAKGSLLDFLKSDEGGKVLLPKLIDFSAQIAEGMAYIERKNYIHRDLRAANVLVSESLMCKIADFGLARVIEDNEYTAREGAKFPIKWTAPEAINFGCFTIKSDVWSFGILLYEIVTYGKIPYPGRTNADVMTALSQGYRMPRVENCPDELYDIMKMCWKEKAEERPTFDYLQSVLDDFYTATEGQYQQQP

`COCCN[C@H]1CC[C@H](Nc2cc(-c3csc(NCC4(C#N)CCOCC4)n3)c(Cl)cn2)CC1` gave a Ratio IC50 (Homo sapiens) greater than 1000, an Activity [1] of 100% and an Activity [2] of 100%. The IC50 (CDK2/Cyclin A2) was 2860 nM, the Activity [3] was 93% and the Activity [4] was 63%. The Activity [5] was 90%, the half-life [6] was 408 min and the Activity [7] was 92%. It also gave an Activity [8] of 69%, an Activity [9] of 97% and an Activity [10] of 100%. It also gave an Activity [11] of 81%, an Activity [12] of 90% and an Activity [13] of 100%. For the same compound, the Activity [14] was 100%, the Activity [15] was 94% and the Activity (HL-60) was “Dose-dependent effect”. The Activity [16] was 85%, the EC50 [17] was less than 100 nM and the inhibition [17] was “Dose-dependent effect”. For the same compound, the Activity [18] was 89% and the Activity [19] was 86%.
